Assay results from different studies.
Lines come from different studies, so protocols differ. ≈ marks a conversion by molar mass, not a printed value.

SMILES	organism	test	test system	conditions	measurement	result
C[C@@H](Oc1cc(-n2cnc3ccc(OCC4CCN(C)CC4)cc32)sc1C(N)=O)c1ccccc1C(F)(F)F	Trypanosoma brucei	parasite growth	–	–	EC50	0.0158 µM
CS(=O)(=O)c1ccc(/C=C/c2nc3ccccc3c(=O)n2-c2cccc(C(=O)O)c2)cc1	Enterococcus faecium	microbial growth, broth dilution	NCTC7171	–	MIC	> 128 µg/mL
CC1=C(C(=O)Nc2cc3cn[nH]c3cc2F)C(c2ccc(C(F)(F)F)cc2)CC(=O)N1 (stereo not drawn)	Plasmodium berghei	parasite growth, luciferase	human	liver stage	IC50	4.7 µM
C[C@@H]1[C@H](O)[C@@H](C)/C=C/C=C/C=C/C=C/C=C/C=C/C=C/[C@H](O[C@@H]2O[C@H](C)[C@@H](O)[C@H](N)[C@@H]2O)C[C@@H]2O[C@](O)(C[C@@H](O)C[C@@H](O)[C@H](O)CC[C@@H](O)C[C@@H](O)CC(=O)O[C@H]1C)C[C@H](O)[C@H]2C(=O)O	Candida albicans	microbial growth	ATCC90028	–	IC50	0.32 µg/mL
C[N+](C)(C)CCc1ccc(Oc2ccc(-c3noc(-c4ccc(O)cc4)n3)cc2)cc1.[I-]	Enterococcus faecium	microbial growth, broth dilution	–	24 h	MIC	8 µg/mL
CCCCCCCCCCCCCC(O)CC(O)CO (stereo not drawn)	Candida albicans	microbial growth, broth dilution	ATCC90028	–	IC50	> 200 µg/mL
O=C(Nc1ccc(Oc2ccc3nc(NC(=O)c4ccco4)[nH]c3c2)cc1)Nc1cc(C(F)(F)F)ccc1F	Trypanosoma brucei	parasite growth	–	–	EC50	2.51 µM
C[C@@H]1[C@H](O)[C@@H](C)/C=C/C=C/C=C/C=C/C=C/C=C/C=C/[C@H](O[C@@H]2O[C@H](C)[C@@H](O)[C@H](N)[C@@H]2O)C[C@@H]2O[C@](O)(C[C@@H](O)C[C@@H](O)[C@H](O)CC[C@@H](O)C[C@@H](O)CC(=O)O[C@H]1C)C[C@H](O)[C@H]2C(=O)O	Candida albicans	microbial killing	ATCC90028	–	MFC	1.25 µg/mL (≈ 1.35 µM)
O=C(O)c1cn(C2CC2)c2cc(N3CCNCC3)c(F)cc2c1=O	Mycobacterium intracellulare	microbial growth, resazurin	ATCC23068	–	IC50	0.4 µg/mL
COc1ccc(-c2nn3ncccc3c2-c2ccnc(Nc3ccc4c(c3)OCCO4)n2)cc1	Plasmodium berghei	parasite growth, luciferase	human	liver stage	IC50	3.5 µM
Cl.NCCc1ccc(Oc2ccc(-c3noc(-c4ccc(O)cc4)n3)cc2)cc1	Enterococcus faecium	microbial growth, broth dilution	–	24 h	MIC	4 µg/mL
CC1=C(C(=O)Nc2ccc3[nH]ncc3c2)C(c2ccc(Cl)c(Cl)c2)CC(=O)N1 (stereo not drawn)	Trypanosoma brucei	parasite growth	–	–	EC50	25.1 µM
O=C(O)c1ccc(-c2c[nH]c3ncc(-c4ccccc4)cc23)cc1C1CCCC1	Plasmodium berghei	parasite growth, luciferase	human	liver stage	IC50	1.2 µM
CS(=O)(=O)NCc1cccc(-n2c(/C=C/c3ccc(C#N)cc3)nc3ccccc3c2=O)c1	Enterococcus faecium	microbial growth, broth dilution	NCTC7171	–	MIC	> 128 µg/mL
CC(C)=Cc1cccc2c1C(=NNc1ccc(S(N)(=O)=O)cc1)C(=O)N2	Trypanosoma brucei	parasite growth	–	–	EC50	0.0316 µM
COC(=O)Cc1ccc(/C=C/c2nc3ccccc3c(=O)n2-c2cccc(C(=O)O)c2)cc1	Enterococcus faecium	microbial growth, broth dilution	NCTC7171	–	MIC	> 128 µg/mL
O=C(Nc1ccccc1-c1ccc(F)c(F)c1)c1nccnc1C(F)(F)F	Alternaria brassicicola	microbial growth	–	–	EC50	0.057 µg/mL
Cl.Oc1cccc2c1[nH]c1c(C3=CC4(O)CC/C=C\CCCCN5CCC3C3(CC6/C=C\CCCCN6C43)C5)nccc12 (single isomer, unassigned; (+))	Mycobacterium intracellulare	microbial growth, resazurin	ATCC23068	–	IC50	0.22 µg/mL

SMILES	organism	test	test system	conditions	measurement	result
O=C(O)c1cn(C2CC2)c2cc(N3CCNCC3)c(F)cc2c1=O	Mycobacterium intracellulare	microbial killing	ATCC23068	–	MBC	3 µM (≈ 0.994 µg/mL)
CC(=O)Nc1ccc(-c2nc(-c3ccc(Oc4ccccc4)cc3)no2)cc1	Enterococcus faecium	microbial growth, broth dilution	–	24 h	MIC	> 32 µg/mL
C#CCCCCCCCCC=CCC(O)CC(O)CO (stereo not drawn)	Mycobacterium intracellulare	microbial growth, resazurin	ATCC23068	–	IC50	> 200 µg/mL
COc1cc(/C=N/Nc2ncnc3c2cnn3C(C)C)ccc1O	Trypanosoma brucei	parasite growth	–	–	EC50	1 µM
Oc1ccc(-c2nc(-c3ccc(Oc4ccccc4)cc3)no2)cc1	Enterococcus faecium	microbial growth, broth dilution	–	24 h	MIC	2 µg/mL (≈ 6.05 µM)
CC1=C(C(=O)Nc2ccc3[nH]ncc3c2)C(c2ccc3ccccc3c2)CC(=O)N1 (stereo not drawn)	Trypanosoma brucei	parasite growth	–	–	EC50	3.98 µM
CNCCc1ccc(Oc2ccc(-c3noc(-c4ccc(O)cc4)n3)cc2)cc1.Cl	Enterococcus faecium	microbial growth, broth dilution	–	24 h	MIC	4 µg/mL
N#Cc1ccc(/C=C/c2nc3ccccc3c(=O)n2-c2cccc(C(=O)NCCC(=O)O)c2)cc1	Enterococcus faecium	microbial growth, broth dilution	NCTC7171	–	MIC	> 128 µg/mL
COc1cc2ncn(-c3cc(O[C@H](C)c4ccccc4Cl)c(C(N)=O)s3)c2cc1OC	Plasmodium berghei	parasite growth, luciferase	human	liver stage	IC50	7 µM
NC(=O)c1cccc(-n2c(/C=C/c3ccc(Cl)cc3)nc3ccncc3c2=O)c1	Enterococcus faecium	microbial growth, broth dilution	NCTC7171	–	MIC	> 128 µg/mL
NS(=O)(=O)c1ccc(N/N=C2\C(=O)Nc3ccc(Cl)cc32)cc1	Trypanosoma brucei	parasite growth	–	–	EC50	1.58 µM
CS(=O)(=O)Nc1cccc(-n2c(/C=C/c3ccc(F)cc3)nc3ccccc3c2=O)c1	Enterococcus faecium	microbial growth, broth dilution	NCTC7171	–	MIC	> 128 µg/mL
COc1cc2c(cc1Nc1nc(Nc3cccc(F)c3C(N)=O)c3cc[nH]c3n1)N(C(=O)CN1CCN(C(C)C)CC1)CC2	Trypanosoma brucei	parasite growth	–	–	EC50	0.2 µM
C=CCCCCCCCCCCCC(O)CC(O)CO (stereo not drawn)	Candida albicans	microbial growth, broth dilution	ATCC90028	–	IC50	> 200 µg/mL
CC(=O)OCC#Cc1ccc(/C=C/c2nc3ccccc3c(=O)n2-c2cccc(C(=O)O)c2)cc1	Enterococcus faecium	microbial growth, broth dilution	NCTC7171	–	MIC	> 128 µg/mL
CC(C)Oc1c(NC(=O)c2ccc(NC(=O)c3ccc(NC(=O)[C@H](CC(N)=O)NC(=O)c4ccc(NC(=O)c5ccc(C#N)cn5)cc4)cc3)c(OC(C)C)c2O)ccc(C(=O)O)c1O	Citrobacter freundii	microbial growth	DSM30039	–	MIC	0.5 µg/mL (≈ 0.564 µM)
N#Cc1ccc(/C=C/c2nc3ccccc3c(=O)n2-c2cccc(C(=O)NCc3cccnc3)c2)cc1	Enterococcus faecium	microbial growth, broth dilution	NCTC7171	–	MIC	> 128 µg/mL
Cl.NCCCc1ccc(Oc2ccc(-c3noc(-c4ccc(O)cc4)n3)cc2)cc1	Enterococcus faecium	microbial growth, broth dilution	–	24 h	MIC	2 µg/mL
